Data set [1] concerns the target T1, Disintegrin and metalloproteinase domain-containing protein 10 (Homo sapiens) (UniProt O14672).
T1 sequence (whole entry): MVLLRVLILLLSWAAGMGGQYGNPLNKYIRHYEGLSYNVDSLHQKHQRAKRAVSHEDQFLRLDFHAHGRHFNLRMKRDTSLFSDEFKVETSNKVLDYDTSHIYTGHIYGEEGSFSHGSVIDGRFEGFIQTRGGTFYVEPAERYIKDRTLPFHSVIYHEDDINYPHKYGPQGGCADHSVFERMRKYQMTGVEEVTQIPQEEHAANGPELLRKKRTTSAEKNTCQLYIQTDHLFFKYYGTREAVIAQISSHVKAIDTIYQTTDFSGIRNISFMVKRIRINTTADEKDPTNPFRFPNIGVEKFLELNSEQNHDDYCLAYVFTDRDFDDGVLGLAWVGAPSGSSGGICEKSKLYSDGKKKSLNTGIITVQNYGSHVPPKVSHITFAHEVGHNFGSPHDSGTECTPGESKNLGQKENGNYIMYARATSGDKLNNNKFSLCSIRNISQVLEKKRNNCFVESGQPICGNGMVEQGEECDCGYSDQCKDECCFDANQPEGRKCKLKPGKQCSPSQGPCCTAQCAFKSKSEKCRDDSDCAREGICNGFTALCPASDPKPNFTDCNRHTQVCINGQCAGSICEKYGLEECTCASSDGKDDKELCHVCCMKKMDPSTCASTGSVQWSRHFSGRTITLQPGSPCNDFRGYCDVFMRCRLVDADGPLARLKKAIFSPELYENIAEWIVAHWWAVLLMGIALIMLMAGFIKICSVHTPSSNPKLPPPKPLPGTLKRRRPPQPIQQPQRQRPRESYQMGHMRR
The following applies: A549, 10 uM.

The target of data set [2] is T2, Neutrophil collagenase (Homo sapiens, UniProt P22894). Briefly: Inhibition of MMP8 (unknown origin) using Mca-KLPGL-Dnp-AR as substrate preincubated for 30 mins followed by substrate addition measured after 1 hr by fluorescence assay. In outline:
(§1)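 Inhibitor as 10-point 1:3 dilutions from 300 μM, 30 min at RT. Substrate added from a 30 μM 3× solution. Single fluorescence read (ex 324/em 393 nm) after 1 h at RT.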
Target sequence in this assay (P22894 whole entry): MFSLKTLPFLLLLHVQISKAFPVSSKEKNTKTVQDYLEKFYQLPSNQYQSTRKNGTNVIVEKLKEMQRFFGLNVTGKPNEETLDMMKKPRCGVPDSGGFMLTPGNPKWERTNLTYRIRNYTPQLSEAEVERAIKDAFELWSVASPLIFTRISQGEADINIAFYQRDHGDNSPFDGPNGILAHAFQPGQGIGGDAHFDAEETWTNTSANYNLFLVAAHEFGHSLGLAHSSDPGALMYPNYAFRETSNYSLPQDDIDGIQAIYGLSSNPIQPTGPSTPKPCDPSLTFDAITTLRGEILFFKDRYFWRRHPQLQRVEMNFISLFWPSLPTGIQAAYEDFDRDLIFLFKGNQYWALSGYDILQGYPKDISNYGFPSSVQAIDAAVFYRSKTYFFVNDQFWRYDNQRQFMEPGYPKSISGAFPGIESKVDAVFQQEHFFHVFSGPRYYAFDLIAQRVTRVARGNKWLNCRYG

Data set [3] deals with T3, Disintegrin and metalloproteinase domain-containing protein 17 (Homo sapiens, UniProt P78536). Briefly: Inhibition of ADAM17 in HTSMC assessed as inhibition of LPS-stimulated IL-8 shedding at 10 uM preincubated for 30 mins followed by LPS challenge measured after 4 to 24 hrs by ELISA. In outline:
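HTSMCs stimulated with LPS for IL-8 release; compounds at 10 μM. Mean ± SEM, n = 3 from three independent experiments; one-way ANOVA with Dunnett post hoc test.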
On the technique in general: In an ELISA, binding on a coated surface is turned into a signal by an enzyme label.

Data set [4] has as its target T3, Disintegrin and metalloproteinase domain-containing protein 17. Briefly: Inhibition of ADAM17 (unknown origin) preincubated for 30 mins followed by substrate addition measured every 30 mins for 2 hrs by fluorescence assay. In outline: (§2)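 Enzyme at 30 nM (3× solution) in 10 mM Hepes, 0.001% Brij-35, pH 7.5. Inhibitor series of 10 points, 1:3, from 300 μM, preincubated 30 min at RT. Glycosylated substrate added from a 30 μM 3× solution. Fluorescence (ex 360/em 460 nm) read every 30 min for 2 h. Inhibition taken from hydrolysis rates against substrate-only and substrate-plus-enzyme wells.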

The target of data set [5] is T4, Matrix metalloproteinase-14 (Homo sapiens, UniProt P50281). Briefly: Inhibition of MMP14 (unknown origin) using Mca-KLPGL-Dnp-AR as substrate at 100 uM preincubated for 30 mins followed by substrate addition measured after 1 hr by fluorescence assay relative to control.
The target of data set [6] is T1, Disintegrin and metalloproteinase domain-containing protein 10 (Homo sapiens). Briefly: Inhibition of ADAM10 in human A549 cells assessed as inhibition of betacellulin shedding at 40 uM after 1 hr by ELISA. Type of data set: cell-based. In outline:
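A549 cells were tested for betacellulin shedding at 40 μM, with Marimastat at 10 μM as control.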

Data set [7] deals with T3, Disintegrin and metalloproteinase domain-containing protein 17. Briefly: Inhibition of ADAM17 in human A549 cells assessed as effect on PMA-stimulated TGFalpha shedding up to 100 uM preincubated for 1 hr followed by PMA stimulation measured after 1 hr by ELISA. Type of data set: cell-based. A digest of the protocol: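 TGFα shedding from PMA-treated A549 cells tested up to 100 μM. Marimastat at 10 μM served as control, with a non-PMA-treated control included; soluble TGFα measured in the supernatant.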

The subject of a further data set is A549. Briefly: Cytotoxicity against human A549 cells assessed as inhibition of cell viability up to 33 uM after 72 hrs by CellTiter-Glo assay. Type of data set: cell-based. To be noted: a549, 72 h.
Data set [8] concerns the target T2, Neutrophil collagenase. Briefly: Inhibition of MMP8 (unknown origin) using Mca-KLPGL-Dnp-AR as substrate at 100 uM preincubated for 30 mins followed by substrate addition measured after 1 hr by fluorescence assay relative to control. In outline: as §1
Target sequence in this assay (P22894 101-467 limits assumed): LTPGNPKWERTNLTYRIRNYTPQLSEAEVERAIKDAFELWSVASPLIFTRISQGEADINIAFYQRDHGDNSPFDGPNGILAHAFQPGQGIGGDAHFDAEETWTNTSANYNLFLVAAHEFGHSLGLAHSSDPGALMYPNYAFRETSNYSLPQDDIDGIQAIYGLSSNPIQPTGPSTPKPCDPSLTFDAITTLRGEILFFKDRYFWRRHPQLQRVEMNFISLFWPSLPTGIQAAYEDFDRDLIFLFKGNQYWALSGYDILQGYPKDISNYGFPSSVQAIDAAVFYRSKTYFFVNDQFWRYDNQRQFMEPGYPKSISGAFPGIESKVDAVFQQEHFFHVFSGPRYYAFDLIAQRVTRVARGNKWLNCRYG
For data set [9], the target named is T1, Disintegrin and metalloproteinase domain-containing protein 10 (Homo sapiens). Briefly: Inhibition of ADAM10 in HTSMC assessed as inhibition of PMA-stimulated release of CXCL16 at 10 uM preincubated for 30 mins followed by PMA challenge measured after 4 to 24 hrs by ELISA.
Data set [10] concerns the target T5, Matrix metalloproteinase-9 (Homo sapiens, UniProt P14780). Briefly: Inhibition of MMP9 (unknown origin) using Mca-KLPGL-Dnp-AR as substrate at 100 uM preincubated for 30 mins followed by substrate addition measured after 1 hr by fluorescence assay relative to control. In outline:
as §1

In data set [11] the target is T3, Disintegrin and metalloproteinase domain-containing protein 17. Briefly: Inhibition of ADAM17 in human THP1 cells assessed as inhibition of LPS-stimulated TNFalpha cleavage at 25 uM after 1 hr by AlphaScreen assay relative to control. To be noted: THP-1. Type of data set: cell-based. In outline:
(§3)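 THP-1 cells grown in RPMI 1640 with 10% FBS and 0.05 mM 2-mercaptoethanol; 3000 cells per well. Compound given in 3% DMSO for 1 h, then LPS added (1 μg/mL final) and cells incubated overnight at 37 °C. TNFα detected by AlphaScreen using anti-TNFα acceptor beads and streptavidin donor beads, each step 1 h in the dark at RT.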
Background: Bead proximity is the source of the signal in Alpha formats.

In data set [12] the target is T1, Disintegrin and metalloproteinase domain-containing protein 10 (Homo sapiens). Briefly: Inhibition of ADAM10 (unknown origin) at 100 uM preincubated for 30 mins followed by substrate addition measured every 30 mins for 2 hrs by fluorescence assay relative to control. A digest of the protocol:
as §2

Data set [13] concerns the target T5, Matrix metalloproteinase-9. Briefly: Inhibition of MMP9 (unknown origin) using Mca-KLPGL-Dnp-AR as substrate preincubated for 30 mins followed by substrate addition measured after 1 hr by fluorescence assay. A digest of the protocol:
as §1

For a further data set, the system named is MDA-MB-231. Briefly: Cytotoxicity against human MDA-MB-231 cells assessed as inhibition of cell viability up to 33 uM after 72 hrs by CellTiter-Glo assay. Type of data set: cell-based. The following applies: mda-mb-231, 72 h. On the technique in general: Cellular ATP, detected with luciferase, serves as a proxy for viable cell number.
Data set [14] has as its target T6, 72 kDa type IV collagenase (Homo sapiens, UniProt P08253). Briefly: Inhibition of MMP2 (unknown origin) using Mca-KLPGL-Dnp-AR as substrate preincubated for 30 mins followed by substrate addition measured after 1 hr by fluorescence assay. In outline:
as §1
Target sequence in this assay (P08253 whole entry): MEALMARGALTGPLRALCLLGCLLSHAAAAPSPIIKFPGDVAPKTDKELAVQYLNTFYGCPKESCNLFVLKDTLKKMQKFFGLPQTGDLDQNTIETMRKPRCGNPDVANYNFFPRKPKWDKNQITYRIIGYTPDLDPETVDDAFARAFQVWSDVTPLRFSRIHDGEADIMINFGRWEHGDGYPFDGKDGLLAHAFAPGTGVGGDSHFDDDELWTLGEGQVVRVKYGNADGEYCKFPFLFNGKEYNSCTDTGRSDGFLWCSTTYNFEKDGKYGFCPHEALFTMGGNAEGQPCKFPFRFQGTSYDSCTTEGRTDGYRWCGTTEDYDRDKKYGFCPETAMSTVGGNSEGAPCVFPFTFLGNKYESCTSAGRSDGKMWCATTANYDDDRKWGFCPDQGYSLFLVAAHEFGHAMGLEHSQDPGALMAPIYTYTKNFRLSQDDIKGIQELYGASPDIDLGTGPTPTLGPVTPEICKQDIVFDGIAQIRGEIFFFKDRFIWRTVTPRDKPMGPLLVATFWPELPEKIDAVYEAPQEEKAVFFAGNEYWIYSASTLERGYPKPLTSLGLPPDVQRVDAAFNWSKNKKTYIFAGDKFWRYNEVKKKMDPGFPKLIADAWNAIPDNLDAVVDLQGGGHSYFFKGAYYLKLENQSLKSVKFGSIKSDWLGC

Data set [15] has as its target T7, Disintegrin and metalloproteinase domain-containing protein 10 (Homo sapiens, UniProt O14672).
T7 sequence (O14672 whole entry): T1 sequence (whole entry)
Briefly: Inhibition of ADAM10 (unknown origin) preincubated for 30 mins followed by substrate addition measured every 30 mins for 2 hrs by fluorescence assay. In outline:
as §2

Data set [16] deals with T6, 72 kDa type IV collagenase. Briefly: Inhibition of MMP2 (unknown origin) using Mca-KLPGL-Dnp-AR as substrate at 100 uM preincubated for 30 mins followed by substrate addition measured after 1 hr by fluorescence assay relative to control. In outline:
as §1
Target sequence in this assay (P08253 110-660 limits assumed): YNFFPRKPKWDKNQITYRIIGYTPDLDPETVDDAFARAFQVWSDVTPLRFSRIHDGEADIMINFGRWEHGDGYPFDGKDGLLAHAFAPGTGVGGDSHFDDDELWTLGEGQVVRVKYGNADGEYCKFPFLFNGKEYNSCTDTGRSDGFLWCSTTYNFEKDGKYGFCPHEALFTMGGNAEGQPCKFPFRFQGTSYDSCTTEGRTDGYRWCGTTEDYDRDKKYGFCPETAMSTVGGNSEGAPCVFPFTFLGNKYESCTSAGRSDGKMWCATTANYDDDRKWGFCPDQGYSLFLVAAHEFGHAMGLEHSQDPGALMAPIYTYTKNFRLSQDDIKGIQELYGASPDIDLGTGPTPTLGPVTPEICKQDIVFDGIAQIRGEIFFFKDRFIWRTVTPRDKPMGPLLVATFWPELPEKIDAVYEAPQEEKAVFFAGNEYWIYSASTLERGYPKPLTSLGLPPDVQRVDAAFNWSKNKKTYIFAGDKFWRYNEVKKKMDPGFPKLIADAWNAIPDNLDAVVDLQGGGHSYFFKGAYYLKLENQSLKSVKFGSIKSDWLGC

The target of data set [17] is T3, Disintegrin and metalloproteinase domain-containing protein 17. Briefly: Inhibition of ADAM17 (unknown origin) at 100 uM preincubated for 30 mins followed by substrate addition measured every 30 mins for 2 hrs by fluorescence assay relative to control. A digest of the protocol: as §2
The nature of data set [18]: Cytotoxicity against CHOK1 cells assessed as inhibition of cell viability up to 33 uM after 72 hrs by CellTiter-Glo assay. To be noted: chinese hamster, cho-k1, 72 h. Type of data set: cell-based, Cricetulus griseus.
For data set [19], the target named is T1, Disintegrin and metalloproteinase domain-containing protein 10 (Homo sapiens). Briefly: Inhibition of ADAM10 in HTSMC assessed as inhibition of constitutive release of fractalkine/CX3CL1 at 10 uM preincubated for 30 mins measured after 4 to 24 hrs by ELISA.
Another data set relates to HepG2. Briefly: Cytotoxicity against human HepG2 cells assessed as inhibition of cell viability up to 33 uM after 72 hrs by CellTiter-Glo assay. To be noted: hepg2, 72 h. Type of data set: cell-based.
The target of data set [20] is T4, Matrix metalloproteinase-14. Briefly: Inhibition of MMP14 (unknown origin) using Mca-KLPGL-Dnp-AR as substrate preincubated for 30 mins followed by substrate addition measured after 1 hr by fluorescence assay. A digest of the protocol: as §1
In data set [21] the target is T3, Disintegrin and metalloproteinase domain-containing protein 17. Briefly: Inhibition of ADAM17 in human A549 cells assessed as inhibition of PMA-stimulated heregulin shedding at 40 uM incubated for 1 hr followed by PMA stimulation measured after 1 hr. Type of data set: cell-based. A digest of the protocol: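 Heregulin shedding in A549 cells, with all compounds tested at 40 μM.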

Data set [22] shares this target. Briefly: Inhibition of ADAM17 in human SW480 cells assessed as inhibition of PMA-stimulated wild type PTK7 shedding at 25 to 100 uM after 16 hrs by Western blot analysis. Type of data set: cell-based. In outline:
(§4)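 PTK7 shedding tested at 25, 50 and 100 μM in PMA-stimulated cells. HT1080 fibrosarcoma cells carried the L622D PTK7 mutant uncleavable by MT1-MMP; SW480 colorectal cells expressed wild-type PTK7 endogenously. Soluble PTK7 was detected.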

The target is the same in data set [23]. Briefly: Inhibition of ADAM17 in human EAhy926 cells assessed as inhibition of neprilysin shedding at 15 uM relative to control. Type of data set: cell-based.
Data set [24] shares this target. Briefly: Inhibition of ADAM17 in human THP1 cells assessed as inhibition of LPS-stimulated TNFalpha cleavage after 1 hr by AlphaScreen assay. Type of data set: cell-based, THP-1. A digest of the protocol:
as §3

For data set [25] the target is unchanged. Briefly: Inhibition of ADAM17 in human HT1080 cells assessed as inhibition of PMA-stimulated PTK7 L622D mutant shedding at 25 to 100 uM after 16 hrs by Western blot analysis. Type of data set: cell-based. The following applies: HT-1080. In outline:
as §4

The source made the active and inactive calls. No cut-off for these calls is given here.

T5 sequence (P14780 whole entry): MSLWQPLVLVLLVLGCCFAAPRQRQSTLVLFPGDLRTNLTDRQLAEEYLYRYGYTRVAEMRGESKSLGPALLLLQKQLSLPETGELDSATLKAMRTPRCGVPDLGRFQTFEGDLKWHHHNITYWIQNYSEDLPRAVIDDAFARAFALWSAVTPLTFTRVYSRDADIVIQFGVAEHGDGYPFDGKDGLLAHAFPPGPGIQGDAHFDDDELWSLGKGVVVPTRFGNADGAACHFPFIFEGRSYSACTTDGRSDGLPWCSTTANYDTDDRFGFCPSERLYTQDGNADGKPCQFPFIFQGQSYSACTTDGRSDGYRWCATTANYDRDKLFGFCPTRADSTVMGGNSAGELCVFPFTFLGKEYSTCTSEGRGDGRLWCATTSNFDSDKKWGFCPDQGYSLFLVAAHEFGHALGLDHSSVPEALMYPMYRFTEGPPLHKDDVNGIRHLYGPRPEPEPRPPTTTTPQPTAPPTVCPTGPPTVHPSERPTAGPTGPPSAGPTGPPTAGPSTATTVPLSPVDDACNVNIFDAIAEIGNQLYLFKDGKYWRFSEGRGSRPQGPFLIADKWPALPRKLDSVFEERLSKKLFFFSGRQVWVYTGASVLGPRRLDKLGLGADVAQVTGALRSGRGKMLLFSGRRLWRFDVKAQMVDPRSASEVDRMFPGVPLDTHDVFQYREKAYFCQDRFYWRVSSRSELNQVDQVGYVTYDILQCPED
T3 sequence (P78536 whole entry, the tested form may be a part): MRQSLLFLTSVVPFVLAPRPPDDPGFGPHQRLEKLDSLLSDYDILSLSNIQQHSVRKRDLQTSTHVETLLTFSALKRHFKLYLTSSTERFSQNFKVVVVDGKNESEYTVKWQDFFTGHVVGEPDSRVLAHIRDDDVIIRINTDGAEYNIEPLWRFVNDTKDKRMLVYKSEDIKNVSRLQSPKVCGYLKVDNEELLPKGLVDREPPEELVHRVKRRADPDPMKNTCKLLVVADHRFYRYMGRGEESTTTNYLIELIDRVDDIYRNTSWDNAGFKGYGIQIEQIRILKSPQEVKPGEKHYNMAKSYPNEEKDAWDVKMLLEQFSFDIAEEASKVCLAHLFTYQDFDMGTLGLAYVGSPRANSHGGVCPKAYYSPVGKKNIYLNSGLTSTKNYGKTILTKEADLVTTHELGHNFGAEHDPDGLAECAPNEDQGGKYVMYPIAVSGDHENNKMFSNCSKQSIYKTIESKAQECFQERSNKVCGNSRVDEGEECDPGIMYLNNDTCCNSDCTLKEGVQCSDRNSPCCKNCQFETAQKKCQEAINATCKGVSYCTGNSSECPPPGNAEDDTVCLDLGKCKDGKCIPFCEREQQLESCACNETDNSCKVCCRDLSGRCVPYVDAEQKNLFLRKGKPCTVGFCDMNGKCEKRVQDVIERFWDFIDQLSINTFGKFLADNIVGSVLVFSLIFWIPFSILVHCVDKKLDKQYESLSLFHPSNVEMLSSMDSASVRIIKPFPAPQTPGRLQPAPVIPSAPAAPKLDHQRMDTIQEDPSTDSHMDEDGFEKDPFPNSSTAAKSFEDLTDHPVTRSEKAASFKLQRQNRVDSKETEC

Usually inhibition stands for the change of the read-out against control, counted positive when it falls. Turning to `CNC(=O)[C@@H](NC(=O)[C@H](CC(C)C)[C@H](O)C(=O)NO)C(C)(C)C`, in [1], the inhibition result was “Active”.
As usually defined, the IC50 is the concentration that gives 50% inhibition. As for `O=C1NC[C@H](Cc2ccccc2)N(C[C@@H]2CCCN2C[C@H](Cc2ccccc2)N2C[C@H](Cc3ccc(O)cc3)N(CCC34CC5CC(CC(C5)C3)C4)C(=O)C2=O)C1=O`, the IC50 was greater than 100 µM against Neutrophil collagenase [2]; 11 µM in data set [4]; greater than 100 µM in data set [13]; greater than 100 µM in data set [14]; greater than 100 µM in [15]; greater than 100 µM in data set [20]. The inhibition came out at 62% in data set [3]; 0% in [5]; 0% in [6]; 0% in data set [7]; 0% against Neutrophil collagenase [8]; 0% in data set [9]. In addition, the inhibition in data set [10] stood at 0%; in data set [11], 44%; in data set [12], 0%; in data set [16], 0%; in data set [17], 100%; in data set [19], 0%. For the same molecule, the inhibition in data set [21] amounted to 0%. The Activity entry (with A549; in the data set on MDA-MB-231; in [18]; with HepG2) was “Non-toxic” throughout.
`CCC[C@H]1CNC(=O)C(=O)N1C[C@@H]1CCCN1C[C@@H](CC1CCCCC1)N1C[C@H](Cc2ccccc2)N(CCc2ccccc2)C(=O)C1=O`: the IC50 on Neutrophil collagenase [2] is greater than 100 µM; in data set [4] it was 4.3 µM; in data set [13], greater than 100 µM; in data set [14], greater than 100 µM; in data set [24], 28 µM; in data set [15], greater than 100 µM. Besides, the half-inhibitory concentration (IC50) in data set [20] was greater than 100 µM. Also, the inhibition in [22] came out at 0%; in data set [23], 38%; in data set [7] it was 0%; on Neutrophil collagenase [8], 0%; in data set [10], 0%; in data set [11], 60%. Moreover, the inhibition is 0% in data set [12]; 0% in [16]; 100% in data set [17]; 0% in data set [25]; 28% in data set [21]. Further, the Activity entry (in the data set with A549; in data set [18]) was “Non-toxic” in each case.

These data come from ChEMBL document CHEMBL3593206, “SAR Studies of Exosite-Binding Substrate-Selective Inhibitors of A Disintegrin And Metalloprotease 17 (ADAM17) and Application as Selective in Vitro Probes” (J Med Chem, 2015).
